# Compound activity from PubChem.
# This excerpt belongs to a sample that is enriched for hits.
# 697 NFkB inh: inhibitors of PMA/ionomycin-induced NF-kB reporter, 697 cells, primary screen, B-cell NF-kB inhibitor project, cell-based, luminescence, uHTS; 697 B-cell NF-kB luciferase reporter, 16 h; inhibition, % at 4 µM; 330,000 tested, 0.33% active; AID 435022, 2010; in the data active means inhibition above about 35%
# UPR CHOP act: activators of apoptotic CHOP UPR arm, primary screen, cell-based, CHO-CHOP luciferase reporter, luminescence, uHTS; UPR activation; percent of tunicamycin response over DMSO baseline; activation, % at 10 µM; 330,000 tested, 0.34% active;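 active means at 10 µM dose, activation of 40% or more, normalized to positive control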
#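 Test system: CHO-CHOP cells, stable luciferase reporter of PERK-eIF2a-CHOP signalling | Quantity: 500 CHO-CHOP cells per well | Buffer or medium: F12 plus 10% serum | Compound dosing: 10 µM single point, 0.5% DMSO | Schedule: 6 h compound treatment, 37 °C | Signal: Luciferase luminescence | Control set: Tunicamycin high control, DMSO low control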
# Jurkat NFkB inh: inhibitors of induced NF-kB luciferase reporter, primary screen, TCR NF-kB activation inhibitor project, cell-based, luminescence, uHTS; Jurkat, PMA/ionomycin-induced NF-kB luciferase reporter; inhibition, % at 4 µM; 330,000 tested, 0.53% active; AID 435003, 2010; in the data active means inhibition above about 50%
# CHOP inh: inhibitors of CHOP promoter induction, primary screen, cell-based, unfolded protein response, luciferase reporter | AID 2732, 2010 | inhibition, % at 10 µM | CHO-K1 CHOP-promoter luciferase, tunicamycin-induced, 15-18 h | 220,000 tested, 3.8% active;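 active means compounds that reduced the stress-induced luciferase reporter signal by more than about 70% of percent inhibition, limit read from the data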
# UPR XBP1 act: activators of adaptive XBP1 UPR arm, primary screen, cell-based, CHO-XBP1 luciferase reporter, luminescence, uHTS; IRE1-XBP1 UPR activation; percent of tunicamycin response, DMSO as zero; activation, % at 20 µM; 330,000 tested, 0.33% active;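 active means versus positive control, 20 µM dose yields 30% or more activation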
#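 Material: CHO cell line with stable XBP1 luciferase reporter; buffer or medium: F12 medium containing 10% fetal bovine serum; compound: single point, 20 µM final compound, 1% DMSO; incubation: 6 h treatment, 37 °C; measured by: glow luminescence from Steady-Glo reagent; evaluation: activation, % of tunicamycin; control set: tunicamycin high, DMSO low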
# Jurkat NFkB conf: PMA/ionomycin-induced NF-kB reporter inhibitors, Jurkat retest, confirmation, T-cell NF-kB inhibitor project, cell-based, luminescence, single concentration; shares compounds with Jurkat NFkB inh; Jurkat NF-kB luciferase, 16 h; inhibition, % at 4 µM; 2,700 tested, 27% active; AID 435020, 2010;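 active means inhibition reaching about 45% at 4 µM in either replicate, limit read from the data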
# Hits are given with their value; n = inactive; x = no result shown.
SMILES,697 NFkB inh,UPR CHOP act,Jurkat NFkB inh,CHOP inh,UPR XBP1 act,Jurkat NFkB conf
O=C(Cc1ccccc1)Nc1scc(-c2ccccc2)c1C(=O)N1CCOCC1,n,n,n,n,n,x
C/C(=N\NC1=NCCN1)c1ccccc1,n,n,n,n,n,x
CCOC(=O)C1=C(N)OC2=C(C(=O)CC(C)(C)C2)C1c1ccoc1 (configuration not stated),n,n,n,n,n,x
CCOC(=O)c1cnc(-n2nc(C)cc2C)nc1NCCO,n,n,n,n,n,x
Cc1cc(=O)[nH]c(SCCCOc2ccc(F)cc2)n1,n,n,n,n,n,x
Cc1ccc2c(c1)sc1nc(=O)n(-c3ccccc3)c(=O)n12,n,n,n,n,n,n
CN(Cc1cnn(C)c1)C(=O)C1CCC(=O)N(Cc2ccc(Cl)cc2)C1 (configuration not stated),n,n,n,x,n,x
CCOc1ccc(NS(=O)(=O)c2ccc(-c3cnc(C4CC4)o3)cc2)cc1,n,n,n,x,n,x
COc1ccc(/C=N/Nc2cc(C)nc3ccc(OC)cc23)c(OC)c1,n,n,77,x,n,n
CCOc1cccc2cc(C(=O)N3CC(C)OC(C)C3)c(=O)oc12 (configuration not stated),n,n,n,x,n,x
CC(C)OC(=O)c1ccccc1C(=O)c1ccc(N)c([N+](=O)[O-])c1,n,n,n,n,n,x
O=S(=O)(c1ccc(-c2n[nH]c(=S)o2)cc1)N1CCCC1,n,n,n,x,n,x
C=CCNc1ncnc2c1cnn2-c1ccc(Cl)cc1,n,n,n,n,n,n
CSC(N)=NCCC[C@H](N)C(=O)O,x,x,x,n,x,x
COc1ccc(/C=N/NC(=O)c2nc(Cl)c(Cl)c(N)c2Cl)cc1COc1ccccc1F,n,n,n,n,n,x
COc1cccc(N2CCN(C(=O)c3ccc(CS(=O)c4ccccc4Cl)o3)CC2)c1 (configuration not stated),n,n,56,x,n,53
CCOC(=O)C1=C(C)N(C)C(C)=C(C(=O)OCC)C1c1ccc(C(=O)OC)cc1,n,n,n,n,n,x
Cc1csc(=NC(=O)c2ccccc2)n1C,n,n,n,n,n,x
O=C(NC12CC3CC(CC(C3)C1)C2)c1ccc(-c2ccc(Cl)cc2)o1,n,n,n,n,n,n
Cc1ccc(NC(=O)CSc2nc(-c3ccco3)cc(C(F)(F)F)n2)cc1C,n,n,71,n,n,49
O=C(C1CC1)N1CCC(c2nc(-c3ccc(S(=O)(=O)N4CCCC4)cc3)no2)CC1,n,n,n,n,n,x
O=S(=O)(Nc1ccccc1)c1ccc(-c2cnc(C3CC3)o2)cc1,n,n,53,x,n,n
O=C(CCN1CCN(C(=O)c2ccccc2)CC1)c1ccc(Br)cc1,n,n,n,x,n,x
CN(C)N=Nc1nc2c(c(=O)n(C)c(=O)n2C)n1CC1CO1 (configuration not stated),n,n,n,n,n,x
O=S(=O)(Nc1nc2ccccc2nc1N1CCc2ccccc2C1)c1ccc(Br)cc1,x,x,x,n,x,x
SMILES,697 NFkB inh,UPR CHOP act,Jurkat NFkB inh,CHOP inh,UPR XBP1 act,Jurkat NFkB conf
COc1ccc(-c2nn(-c3ccccc3)cc2C(=O)N2CCN(C(=O)c3ccco3)CC2)cc1,n,n,n,x,n,x
Cc1cc(C)cc(NS(=O)(=O)c2ccc(-c3cnc(C4CC4)o3)cc2)c1,n,n,56,x,n,55
Cc1ccc(N/C(N)=N/c2nc(CSc3nnc(C)s3)cc(=O)[nH]2)c(C)c1,n,n,72,n,n,52
O=C1C=C(c2ccc3cc[nH]c3c2)C[C@@H](c2ccc3c(c2)OCO3)C1,n,n,53,x,n,n
CC(/C=N/NC(=O)c1ccc(Cn2cc([N+](=O)[O-])cn2)o1)=C\c1ccccc1,n,n,n,x,n,x
O=C(CN1CCOCC1)Nc1ccc(-c2nc3ccccc3[nH]2)cc1,n,n,n,n,n,x
COc1ccc(-c2ccnc3nc(-n4cccc4)nn23)cc1,n,n,n,n,n,x
